We go through eleven molecules from ChEMBL document CHEMBL3045132, “Synthesis and antiviral activity of novel chiral cyanoacrylate derivatives” (2005).

Type in all cases: functional
Test [1] relates to Echinochloa crus-galli. The experiment in a line: Herbicidal activity against Echinochloa crus-galli (barnyard grass) assessed as inhibition effect at 1500 g/ha sprayed soil immediately after seed planting. The essentials: (§1)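 Pre-emergence: compounds sprayed onto soil immediately after seed planting; equal amount of water sprayed as control. Aerial tissue fresh weight measured 10 days after treatment; activity expressed as percent inhibition of aerial fresh weight.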

The subject of test [2] is Amaranthus retroflexus. The experiment in a line: Herbicidal activity against Amaranthus retroflexus assessed as inhibition effect at 1500 g/ha sprayed to the stem and leaves after seed germination. The essentials: (§2)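 Post-emergence: compounds sprayed onto stems and leaves after seed germination; equal amount of water sprayed as control. Aerial tissue fresh weight measured 10 days after treatment; activity expressed as percent inhibition of aerial fresh weight.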

The subject of test [3] is Tobacco mosaic virus. The experiment in a line: Antiviral activity against Tobacco mosaic virus (TMV) inoculated in left side of Nicotiana tabacum L. leaves assessed as inhibition of local lesion number at 500 mg/l measured after 3 to 4 days. The essentials: (§3)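 Half-leaf test on Nicotiana tabacum L.: TMV mixed with an equal volume of compound solution for 30 min, then inoculated on the left half-leaf; right half received virus plus solvent as control. Local lesions counted 3-4 days after inoculation; three repetitions. Inhibition (%) = (control lesions − treated lesions)/control lesions.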

Test [4] has as its system Echinochloa crus-galli. In words: Herbicidal activity against Echinochloa crus-galli (barnyard grass) assessed as inhibition effect at 1500 g/ha sprayed to the stem and leaves after seed germination. The essentials:
as §2

In another test the test system is A-431. In words: Antiproliferative activity against Homo sapiens (human) A431 cells at 5 uM measured after 72 hr by MTT assay. Particulars: A-431, 72 h. The essentials:
(§4)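 Cells plated at 3 × 10³/well in F-12 (PC3) or RPMI 1640 (A431) with 10% fetal bovine serum; compounds dissolved in DMSO, diluted in medium, exposed 72 h; vehicle control 0.1% DMSO. MTT cleavage to formazan read at 550 nm. Inhibition rate (%) = (A1 − A2)/A1 × 100, A1 untreated and A2 treated mean optical density; values as mean ± s.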

In test [5] the test system is Brassica rapa subsp. oleifera. In words: Herbicidal activity against Brassica rapa subsp. oleifera assessed as inhibition effect at 1500 g/ha sprayed to the stem and leaves after seed germination. The essentials: as §2
The subject of test [6] is Brassica rapa subsp. oleifera. In words: Herbicidal activity against Brassica rapa subsp. oleifera assessed as inhibition effect at 1500 g/ha sprayed soil immediately after seed planting. The essentials: as §1
Another test concerns PC-3. The experiment in a line: Antiproliferative activity against Homo sapiens (human) PC3 cells at 5 uM measured after 72 hr by MTT assay. Particulars: PC-3, 72 h. The essentials: as §4
A general note: Tetrazolium assays rely on reduction of a dye to a coloured formazan, in cell work by metabolically active cells.

Test [7] relates to Tobacco mosaic virus. In words: Antiviral activity against Tobacco mosaic virus (TMV) inoculated in whole leaves of Nicotiana tabacum L. assessed as curative effect measured as local lesion number at 500 mg/l after 3 to 4 days. The essentials:
(§5)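 Same-age N. tabacum L. leaves dipped-inoculated over the whole leaf with TMV at 6 × 10^-3 mg/mL, then washed with water and dried. Compound solution smeared on left half, solvent on right half as control. Local lesions counted 3-4 days after inoculation; three repetitions. Inhibition (%) calculated from control versus treated average lesion numbers.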

Test [8] relates to Amaranthus retroflexus. The experiment in a line: Herbicidal activity against Amaranthus retroflexus assessed as inhibition effect at 1500 g/ha sprayed soil immediately after seed planting. The essentials:
as §1

The subject of test [9] is Tobacco mosaic virus. The experiment in a line: Antiviral activity against Tobacco mosaic virus (TMV) inoculated in left side of Nicotiana tabacum L. leaves assessed as inhibition of local lesion number at 50 mg/l measured after 3 to 4 days. The essentials: as §3
Test [10] deals with Tobacco mosaic virus. The experiment in a line: Antiviral activity against Tobacco mosaic virus (TMV) inoculated in whole leaves of Nicotiana tabacum L. assessed as curative effect measured as local lesion number at 50 mg/l after 3 to 4 days. The essentials: as §5

The inhibition is the share of the control response that was lost under treatment. In the case of `CCOC(=O)/C(C#N)=C(/Nc1ccc(C(F)(F)F)cc1)N[C@H](C)c1ccccc1`, the inhibition at 1500 g/ha in the test with Echinochloa crus-galli [1] came to 11.4%; in the test on Amaranthus retroflexus [2], 0%; in the test with Echinochloa crus-galli [4] it was 2.86%; in test [5] it was 0%; in test [6], 16.1%; in the test with Amaranthus retroflexus [8], 0%. The inhibition at 500 µg/mL was 28.9% in the test with Tobacco mosaic virus [3] and 39.1% with Tobacco mosaic virus [7]. Besides, the results for the inhibition at 5 µM in the test with A-431 and in the test with PC-3 were 43.1% and 59.4%, respectively.

Take `CCOC(=O)/C(C#N)=C(/Nc1ccc(C(F)(F)F)cc1)N[C@@H](C)c1ccccc1`: the inhibition at 1500 g/ha in the test with Echinochloa crus-galli [1] amounted to 10%; in the test on Amaranthus retroflexus [2], 0%; with Echinochloa crus-galli [4] it was 5.71%; in test [5] it was 30.5%; in [6], 21.4%; with Amaranthus retroflexus [8], 10.5%. For the same molecule, the inhibition at 500 µg/mL amounted to 6.1% with Tobacco mosaic virus [3] and 15.2% with Tobacco mosaic virus [7]. The inhibition at 5 µM in the test with A-431 came out at 39.9%; in the test with PC-3, 49.1%.

Regarding `CCOC(=O)/C(C#N)=C(/Nc1ccc(Br)cc1)N[C@H](C)c1ccccc1`, the inhibition at 1500 g/ha worked out at 4.29% in the test with Echinochloa crus-galli [1]; 0% in the test with Amaranthus retroflexus [2]; 0% in the test on Echinochloa crus-galli [4]; 10.9% in [5]; 5.38% in test [6]; 0% in the test with Amaranthus retroflexus [8]. The inhibition at 500 µg/mL with Tobacco mosaic virus [3] worked out at 53.4%; with Tobacco mosaic virus [7], 12.3%. Moreover, the inhibition at 5 µM was 16.1% in the test with A-431 and 1.5% in the test on PC-3.

As to `CCOC(=O)/C(C#N)=C(/Nc1ccc(Br)cc1)N[C@@H](C)c1ccccc1`, the inhibition at 1500 g/ha is 10% in the test with Echinochloa crus-galli [1]; 0% in the test with Amaranthus retroflexus [2]; 34.3% with Echinochloa crus-galli [4]; 35.3% in test [5]; 1.29% in test [6]; 0% in the test on Amaranthus retroflexus [8]. For the same molecule, the inhibition at 500 µg/mL with Tobacco mosaic virus [3] came out at 0%; in the test with Tobacco mosaic virus [7], 3.4%. The inhibition at 5 µM was found to be 19.3% with A-431 and 24.7% in the test on PC-3.

As for `CCOC(=O)/C(C#N)=C(/Nc1ccc([N+](=O)[O-])cc1)N[C@H](C)c1ccccc1`, the inhibition at 1500 g/ha with Echinochloa crus-galli [1] was 18.6%; in the test with Amaranthus retroflexus [2], 0%; in the test on Echinochloa crus-galli [4], 0%; in test [5], 17.2%; in test [6], 21.4%; in the test on Amaranthus retroflexus [8] it was 0%. The inhibition at 500 µg/mL in the test on Tobacco mosaic virus [3] stood at 89.1%; with Tobacco mosaic virus [7], 43.1%. The inhibition at 5 µM in the test on A-431 is 23.6%; in the test with PC-3, 2.9%.

In the case of `CCOC(=O)/C(C#N)=C(/Nc1ccc([N+](=O)[O-])cc1)N[C@@H](C)c1ccccc1`, the inhibition at 1500 g/ha in the test on Echinochloa crus-galli [1] turned out to be 14.3%; in the test with Amaranthus retroflexus [2], 0%; in the test with Echinochloa crus-galli [4], 13.3%; in test [5] it was 32.1%; in test [6], 25%; with Amaranthus retroflexus [8], 0%. In addition, the inhibition at 500 µg/mL worked out at 5.3% in the test with Tobacco mosaic virus [3] and 13.1% in the test on Tobacco mosaic virus [7]. For the same molecule, the results for the inhibition at 5 µM in the test with A-431 and in the test with PC-3 were 18.1% and 0.7%, respectively.

As for `CCOC(=O)/C(C#N)=C(/NNC(=O)c1cc(OC)c(OC)c(OC)c1)N[C@H](C)c1ccccc1`, the inhibition at 1500 g/ha with Echinochloa crus-galli [1] came out at 5.71%; with Amaranthus retroflexus [2] it was 0%; in the test with Echinochloa crus-galli [4], 7.62%; in test [5] it was 3.13%; in test [6], 0%; in the test with Amaranthus retroflexus [8] it was 26.3%. Also, the inhibition at 500 µg/mL was 46.4% in the test on Tobacco mosaic virus [3] and 26.7% in the test with Tobacco mosaic virus [7]. Also, the values for the inhibition at 5 µM in the test on A-431 and with PC-3 were 25.1% and 32.1%, respectively.

Regarding `CCOC(=O)/C(C#N)=C(/NNC(=O)c1cc(OC)c(OC)c(OC)c1)N[C@@H](C)c1ccccc1`, the inhibition at 1500 g/ha in the test on Echinochloa crus-galli [1] turned out to be 7.14%; in the test on Amaranthus retroflexus [2] it was 0%; in the test on Echinochloa crus-galli [4] it was 0%; in [5] it was 18.8%; in test [6] it was 0%; with Amaranthus retroflexus [8], 10.5%. For the same molecule, the values for the inhibition at 500 µg/mL in the test with Tobacco mosaic virus [3] and with Tobacco mosaic virus [7] were 7.5% and 12.1%, respectively. In addition, the inhibition at 5 µM in the test on A-431 was found to be 29.4%; in the test with PC-3, 3.2%.

Turning to `COc1ccc2c3c(c4cc(OC)c(OC)cc4c2c1)C[C@H]1CCCN1C3` [(-)-ANTOFINE], the inhibition at 50 µg/mL with Tobacco mosaic virus [9] stood at 14%; with Tobacco mosaic virus [10] it was 29.2%.

Regarding `O=c1[nH]cc(F)c(=O)[nH]1` [FLUOROURACIL], the inhibition at 5 µM was 30.7% with A-431 and 41.1% in the test on PC-3.

As to `CNCC(=O)N[C@@H](CO)C(=O)N[C@H]1[C@H](O)[C@@H](O)[C@H](n2ccc(N)nc2=O)O[C@@H]1C(N)=O` [NINGNANMYCIN], the inhibition at 500 µg/mL in the test on Tobacco mosaic virus [3] came out at 88.9%; in the test on Tobacco mosaic virus [7], 28.9%.
